ChEMBL document CHEMBL4819084, “Discovery of 3,5-dimethylisoxazole derivatives as novel, potent inhibitors for bromodomain and extraterminal domain (BET) family” (Bioorg Med Chem, 2021)
Calls of active or inactive are those of the source. The calls are words filed in the database; no cut-off is given here.

Legend:
[1] = target: T1, Bromodomain-containing protein 4 (Homo sapiens, UniProt O60885); experiment: Inhibition of BRD4-BD1 (unknown origin) preincubated for 15 mins followed by substrate addition and measured after 1 hr
[2] = target: T1, Bromodomain-containing protein 4; experiment: Potency index, ratio of 6-(3,5-Dimethylisoxazol-4-yl)-1-methyl-4-phenyl-3,4-dihydroquinazolin-2(1H)-one IC50 to test compound IC50 for inhibition of BRD4-BD1 (unknown origin)
[3] = Cytotoxicity against human MCF-10A cells assessed as inhibition of cell proliferation at 2 uM incubated for 48 hrs by MTT assay; assay type: cell-based
Summary of the method: (§1)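 Cryopreserved cells thawed at 37 °C, cultured one day, then seeded at 5000–10,000 cells/well in 96-well plates and left overnight to attach. Compound added at a single concentration or as a gradient series and incubated 48 h. MTT solution added and absorbance read.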

CT26 [4] = experiment: Antiproliferative activity against […] assessed as inhibition of cell proliferation at 2 uM incubated for 48 hrs by MTT assay relative to control; assay type: functional; details: Mus musculus; summary of the method: as §1
MCF7 = experiment: Antiproliferative activity against human MCF7 cells assessed as inhibition of cell proliferation at 2 uM incubated for 48 hrs by MTT assay relative to control; assay type: functional; summary of the method: as §1
HepG2 [5] = experiment: Antiproliferative activity against human HepG2 cells assessed as inhibition of cell proliferation at 2 uM incubated for 48 hrs by MTT assay relative to control; assay type: functional; summary of the method: as §1
HCT-116 = experiment: Antiproliferative activity against human HCT-116 cells assessed as inhibition of cell proliferation at 2 uM incubated for 48 hrs by MTT assay relative to control; assay type: functional; summary of the method: as §1
U-266 [6] = experiment: Antiproliferative activity against human U-266 cells assessed as inhibition of cell proliferation at 0.1 uM incubated for 48 hrs by MTT assay relative to control; assay type: functional; summary of the method: as §1
CT26 [7] = experiment: Antiproliferative activity against […] assessed as inhibition of cell proliferation incubated for 48 hrs by MTT assay; assay type: functional, cell-based; details: Mus musculus, CT26, 48 h; summary of the method: as §1
HepG2 [8] = experiment: Antiproliferative activity against human HepG2 cells assessed as inhibition of cell proliferation incubated for 48 hrs by MTT assay; assay type: functional, cell-based; details: HepG2, 48 h; summary of the method: as §1
U-266 [9] = experiment: Antiproliferative activity against human U-266 cells assessed as inhibition of cell proliferation incubated for 48 hrs by MTT assay; assay type: functional, cell-based; details: U-266, 48 h; summary of the method: as §1
U-266 [10] = experiment: Induction of cell cycle arrest in human U-266 cells assessed as increase in accumulation at G0/G1 phase at 1 to 2 uM incubated for 48 hrs by PI staining based flow cytometry analysis; assay type: functional; details: dose 1-2 µM
Summary of the method: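 U266 cells seeded at 1 × 10⁵ per 2 mL well in six-well plates and treated at 1 and 2 μM for 48 h. Cells harvested, fixed in 70% ethanol on ice for 30 min and washed in PBS. Stained with PI (0.05 mg/mL) plus RNaseA (0.5 mg/mL) for 30 min at room temperature in the dark, then analysed by flow cytometry for cycle distribution.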

U-266 [11] = experiment: Induction of apoptosis in human U-266 cells assessed as nucleus condensation at 1 to 8 uM incubated for 48 hrs by DAPI staining based fluorescence microscopic analysis; assay type: functional, cell-based; details: dose 1-8 µM
Summary of the method: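 U266 cells plated at 20000 cells/well in 12-well plates overnight, then treated at 1, 2 and 8 μM for 48 h. After a PBS wash, cells were stained with DAPI for 5 min, washed again and imaged under a fluorescence microscope for nuclear condensation.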

U-266 [12] = experiment: Induction of apoptosis in human U-266 cells incubated for 48 hrs by Annexin-V/FITC and PI staining based flow cytometry analysis; assay type: functional, cell-based; details: dose 1-8 µM
Summary of the method: (§2)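 U266 cells seeded at 1 × 10⁵ per 2 mL well in six-well plates and exposed to 1, 2 or 8 μM for 48 h. Cells collected, washed twice in cold PBS and resuspended in binding buffer. Annexin V-FITC added for 15 min, then PI for 5 min, both at 37 °C in the dark. Analysed by flow cytometry.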

U-266 [13] = experiment: Induction of apoptosis in human U-266 cells assessed as viable cells at 1 uM incubated for 48 hrs by Annexin-V/FITC and PI staining based flow cytometry analysis (reference value: 92.6 %); assay type: functional; details: read-out: Activity; summary of the method: as §2
U-266 [14] = experiment: Induction of apoptosis in human U-266 cells assessed as early apoptotic cells at 1 uM incubated for 48 hrs by Annexin-V/FITC and PI staining based flow cytometry analysis (reference value: 1.36 %); assay type: functional; summary of the method: as §2
U-266 [15] = experiment: Induction of apoptosis in human U-266 cells assessed as late apoptotic cells at 1 uM incubated for 48 hrs by Annexin-V/FITC and PI staining based flow cytometry analysis (reference value: 0.032 %); assay type: functional; summary of the method: as §2
U-266 [16] = experiment: Induction of apoptosis in human U-266 cells assessed as necrotic cells at 1 uM incubated for 48 hrs by Annexin-V/FITC and PI staining based flow cytometry analysis (reference value: 5.99 %); assay type: functional; summary of the method: as §2
U-266 [17] = experiment: Induction of apoptosis in human U-266 cells assessed as viable cells at 2 uM incubated for 48 hrs by Annexin-V/FITC and PI staining based flow cytometry analysis (reference value: 92.6 %); assay type: functional; details: read-out: Activity; summary of the method: as §2
U-266 [18] = experiment: Induction of apoptosis in human U-266 cells assessed as early apoptotic cells at 2 uM incubated for 48 hrs by Annexin-V/FITC and PI staining based flow cytometry analysis (reference value: 1.36 %); assay type: functional; summary of the method: as §2
U-266 [19] = experiment: Induction of apoptosis in human U-266 cells assessed as late apoptotic cells at 2 uM incubated for 48 hrs by Annexin-V/FITC and PI staining based flow cytometry analysis (reference value: 0.032 %); assay type: functional; summary of the method: as §2
U-266 [20] = experiment: Induction of apoptosis in human U-266 cells assessed as necrotic cells at 2 uM incubated for 48 hrs by Annexin-V/FITC and PI staining based flow cytometry analysis (reference value: 5.99 %); assay type: functional; summary of the method: as §2
U-266 [21] = experiment: Induction of apoptosis in human U-266 cells assessed as viable cells at 8 uM incubated for 48 hrs by Annexin-V/FITC and PI staining based flow cytometry analysis (reference value: 92.6 %); assay type: functional; details: read-out: Activity; summary of the method: as §2
U-266 [22] = experiment: Induction of apoptosis in human U-266 cells assessed as early apoptotic cells at 8 uM incubated for 48 hrs by Annexin-V/FITC and PI staining based flow cytometry analysis (reference value: 1.36 %); assay type: functional; summary of the method: as §2
U-266 [23] = experiment: Induction of apoptosis in human U-266 cells assessed as late apoptotic cells at 8 uM incubated for 48 hrs by Annexin-V/FITC and PI staining based flow cytometry analysis (reference value: 0.032 %); assay type: functional; summary of the method: as §2
U-266 [24] = experiment: Induction of apoptosis in human U-266 cells assessed as necrotic cells at 8 uM incubated for 48 hrs by Annexin-V/FITC and PI staining based flow cytometry analysis (reference value: 5.99 %); assay type: functional; summary of the method: as §2

`Cc1noc(C)c1-c1ccc2c(c1)C(c1ccccc1)N(CCCCN1CCN(c3ccc4nnc(Cl)n4n3)CC1)C(=O)N2C` (stereo unspecified) gave an IC50 [1] of 0.003 µM, a Ratio IC50 [2] of 8 and an inhibition at 48 h, 2 µM [3] of 11.6%. For the same molecule, the inhibition at 2 µM (CT26 [4]) was 41%, the inhibition at 2 µM (MCF7) was 35.5% and the inhibition at 2 µM (HepG2 [5]) was 46.7%. The inhibition at 2 µM (HCT-116) was 61.8%, the inhibition at 0.1 µM (U-266 [6]) was 52.3% and the IC50 (CT26 [7]) was 15.8 µM. For the same molecule, the IC50 (HepG2 [8]) was 16.7 µM, the IC50 (U-266 [9]) was 2.11 µM and the Activity (U-266 [10]) was “Active”. For the same molecule, the Activity (U-266 [11]) was “Active”, the Activity (U-266 [12]) was “Dose-Dependent Effect” and the viability at 1 µM (U-266 [13]) was 82.6%. It also gave an Activity (U-266 [14]) of 13.2%, an Activity (U-266 [15]) of 1.23% and an Activity (U-266 [16]) of 3.06%. The viability at 2 µM (U-266 [17]) was 77.6%, the Activity (U-266 [18]) was 14.8% and the Activity (U-266 [19]) was 2.91%. For the same molecule, the Activity (U-266 [20]) was 4.6%, the viability at 8 µM (U-266 [21]) was 65.4% and the Activity (U-266 [22]) was 22.7%. It also gave an Activity (U-266 [23]) of 6.75% and an Activity (U-266 [24]) of 5.11%.
